Reference: paper PMC3072167 (Bioorganic & medicinal chemistry letters, 2011)
Entries after “also recorded” stand apart in the source; their conditions may differ.

Columns and labels:
[1] = molecular target: chymotrypsin-like activity of the proteasome (Homo sapiens, UniProt P28074); assay: Enzyme kinetic study; format: biochemical
Outline: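 The 20S proteasome chymotrypsin-like activity was measured across a range of Suc-Leu-Leu-Val-Tyr-AMC concentrations, with or without 2 μM or 4 μM test compound. Cleaved substrate was read as fluorescence units, and reaction rates were plotted as Lineweaver-Burk plots to derive Km and Vmax. Each point is the average of two independent experiments.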

HeLa Ub^G76V-GFP cells = assay: Cell based proteasome assay: accumulation of UbG76V-GFP; conditions: 7.5 uM for 24 hours; fluorescence microscope
Outline: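 HeLa cells stably expressing UbG76V-GFP, seeded at 10,000 cells per well in growth medium, were cultured with test compound (7.5 uM) for 24 hours. Intracellular UbG76V-GFP accumulation was recorded as green fluorescence by fluorescence microscopy.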

[2] = molecular target: chymotrypsin-like (ChT-L) activities of the 20S proteasome (Homo sapiens, UniProt P28074); assay: Inhibition of chymotrypsin-like; format: biochemical; conditions: qualitative statements in text

| Compound | Inhibition of the chymotrypsin-like activity of the 20S proteasome, in words [2] | further results |
| --- | --- | --- |
| C[C@H](CCC(=O)O)[C@H]1CC[C@H]2[C@@H]3CC[C@@H]4C[C@H](OC(=O)CC5(CC(=O)O)CCCC5)CC[C@]4(C)[C@H]3CC[C@]12C [Compound 10] | – | Mode of proteasome inhibition ([1]; Lineweaver-Burk plot, 2 μM and 4 μM compound, substrate Suc-Leu-Leu-Val-Tyr-AMC): noncompetitive inhibitor; Effect on Michaelis-Menten constant (Km) of the substrate ([1]; compound at 2 μM and 4 μM): without affecting; Effect on maximum reaction rate (Vmax) of the proteasomal activity ([1]; compound at 2 μM and 4 μM): reduced; Accumulation of Ub^G76V-GFP (green fluorescence) in cells (HeLa Ub^G76V-GFP cells): resulted in accumulation of Ub^G76V-GFP; also recorded: inhibited the proteasome |
| C[C@H]1[C@H](C)CC[C@]2(C(=O)O)CC[C@]3(C)C(=CC[C@@H]4[C@@]5(C)CC[C@H](O)C(C)(C)[C@@H]5CC[C@]43C)[C@H]12 [ursolic acid, reference compound] | only LA inhibited | – |
| COC(=O)CC[C@@H](C)[C@H]1CC[C@H]2[C@@H]3CC[C@@H]4C[C@H](O)CC[C@]4(C)[C@H]3CC[C@]12C [Compound 1] | loss of inhibitory activity | – |
| COC(=O)CC[C@@H](C)[C@H]1CC[C@H]2[C@@H]3CC[C@@H]4C[C@H](OC(=O)CCCCCC(=O)O)CC[C@]4(C)[C@H]3CC[C@]12C [Compound 16] | loss of inhibitory activity | – |
| CC1(C)C=C2[C@H]3CC[C@@H]4[C@@]5(C)CCC(=O)C(C)(C)[C@@H]5CC[C@@]4(C)[C@]3(C)CC[C@@]2(C(=O)O)CC1 [moronic acid, reference compound] | only LA inhibited | – |
| CCOC(=O)CC[C@@H](C)[C@H]1CC[C@H]2[C@@H]3CC[C@@H]4C[C@H](OC(=O)CCCCCC(=O)O)CC[C@]4(C)[C@H]3CC[C@]12C [Compound 17] | loss of inhibitory activity | – |
| COC(=O)CC[C@@H](C)[C@H]1CC[C@H]2[C@@H]3CC[C@@H]4C[C@H](OC(=O)Cc5cccc(CC(=O)O)c5)CC[C@]4(C)[C@H]3CC[C@]12C [Compound 15] | lost the inhibitory activity; also recorded: loss of inhibitory activity | – |
| CCOC(=O)CC[C@@H](C)[C@H]1CC[C@H]2[C@@H]3CC[C@@H]4C[C@H](O)CC[C@]4(C)[C@H]3CC[C@]12C [Compound 2] | loss of inhibitory activity | – |
| C[C@H](CCC(=O)O)[C@H]1CC[C@H]2[C@@H]3CC[C@@H]4C[C@H](OC(=O)CCCCCC(=O)O)CC[C@]4(C)[C@H]3CC[C@]12C [Compound 8] | did not inhibit | – |
